What was measured:
P2Y purinoceptor 12 [1] = biological target: T1, P2Y purinoceptor 12 (Homo sapiens, UniProt Q9H244); assay: Ratio of compound IC50 to thienopyrimidine IC50 for P2Y12 receptor in human platelet rich plasma assessed as inhibition of ADP-induced platelet aggregation by light transmission aggregometry
Summary of the method: (§1)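 Human platelet-rich plasma was pre-incubated 5 min at 37 °C with compound across seven concentrations (10 down to 0.156). Aggregation was started with ADP (20, final) and followed by light transmission at 626 nm for 15 min at 37 °C. Duplicate concentration-response data were read at the 15-min end-point. IC50 was divided by the IC50 of the thienopyrimidine reference run on the same plate.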

P2Y purinoceptor 12 [2] = biological target: T1, P2Y purinoceptor 12; assay: Binding affinity at human recombinant P2Y12 receptor expressed in CHO cells by radioligand binding assay; type: cell-based
Summary of the method: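 Washed membranes from CHO cells transfected with synthetic human P2Y12 gene. Compounds as 7-point threefold dilutions, triplicate, 1 h at room temperature. Nonspecific binding defined with 300 nM 2-MeSADP. Filtered, washed with ice-cold Tris pH 7.4. Single-site fit; IC50 converted to Ki by Cheng–Prusoff, geometric mean of n≥2.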

Liver microsomes [3] = assay: Metabolic stability in human liver microsomes assessed as compound remaining; type: ADME, Microsome
Summary of the method: (§2)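 Compounds incubated 30 min with human or rat liver microsomes; percent of parent compound remaining measured.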

[4] = Effective half life in Sprague-Dawley rat at 2 mg/kg, iv and 5 mg/kg, po; type: ADME, organism-based; details: in vivo
P2Y purinoceptor 12 [5] = biological target: T1, P2Y purinoceptor 12; assay: Ratio of compound IC50 to AZD-6140 IC50 for P2Y12 receptor in human platelet rich plasma assessed as inhibition of ADP-induced platelet aggregation by light transmission aggregometry
Summary of the method: as §1, with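 “AZD-6140” for “the thienopyrimidine reference”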

hERG (KCNH2) = hERG (KCNH2) (Homo sapiens, UniProt Q12809); assay: Displacement of Cy3B-tagged N-desmethyl dofetilide from human ERG expressed in HEK cells at 10 uM after 120 mins; type: cell-based, HEK293; details: HEK cells that express human ERG, probe Cy3B-tagged N-desmethyl dofetilide
Summary of the method: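 Fluorescence polarization competition assay with HEK-hERG membrane homogenates and Cy3B-tagged N-desmethyl dofetilide tracer. Compound tested at a single 10 µM concentration, 120 min incubation, end-point read for percent inhibition.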

CYP2C9 = CYP2C9 (Homo sapiens, UniProt P11712); assay: Inhibition of CYP2C9 at 3 uM after 30 mins; type: ADME
Summary of the method: (§3)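 Each CYP isoform assayed separately at a single 3 µM compound concentration in duplicate, with at least one isoform-specific positive control inhibitor. Incubation 30 min at 37 °C; end-point measurement gives percent inhibition.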

[6] = Selectivity for human P2Y12 receptor over P2Y1
CYP3A4 = CYP3A4 (Homo sapiens, UniProt P08684); assay: Inhibition of CYP3A4 at 3 uM after 30 mins; type: ADME; summary of the method: as §3
[7] = Oral bioavailability in Sprague-Dawley rat at 5 mg/kg; type: ADME, organism-based; details: in vivo
CYP1A2 = biological target: T2, CYP1A2 (Homo sapiens, UniProt P05177); assay: Inhibition of CYP1A2 at 3 uM after 30 mins; type: ADME; summary of the method: as §3
T2 sequence (P05177 whole entry): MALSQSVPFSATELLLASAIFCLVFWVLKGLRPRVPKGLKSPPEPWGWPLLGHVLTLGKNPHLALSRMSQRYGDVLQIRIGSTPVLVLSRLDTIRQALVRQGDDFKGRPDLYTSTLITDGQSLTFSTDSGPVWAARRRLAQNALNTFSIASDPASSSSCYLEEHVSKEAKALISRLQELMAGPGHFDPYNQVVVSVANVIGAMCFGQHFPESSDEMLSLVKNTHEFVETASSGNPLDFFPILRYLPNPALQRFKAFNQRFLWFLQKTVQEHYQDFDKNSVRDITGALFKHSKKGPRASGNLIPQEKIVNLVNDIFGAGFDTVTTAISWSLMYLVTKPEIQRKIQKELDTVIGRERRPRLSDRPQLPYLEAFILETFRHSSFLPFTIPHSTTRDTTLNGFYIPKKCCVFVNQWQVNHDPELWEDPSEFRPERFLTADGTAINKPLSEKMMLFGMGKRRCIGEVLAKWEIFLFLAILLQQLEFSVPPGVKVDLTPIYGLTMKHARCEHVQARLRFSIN

CYP2D6 = CYP2D6 (Homo sapiens, UniProt P10635); assay: Inhibition of CYP2D6 at 3 uM after 30 mins; type: ADME; summary of the method: as §3
[8] = Clearance in Sprague-Dawley rat at 2 mg/kg, iv and 5 mg/kg, po; type: ADME, organism-based; details: in vivo
[9] = Selectivity for human P2Y12 receptor over P2Y13
[10] = Volume of distribution at steady state in Sprague-Dawley rat at 2 mg/kg, iv and 5 mg/kg, po; type: ADME, organism-based; details: in vivo, read-out: Vdss
Liver microsomes [11] = assay: Metabolic stability in rat liver microsomes assessed as compound remaining; type: ADME, Microsome; summary of the method: as §2

Chain of CYP3A4 (P08684 whole entry): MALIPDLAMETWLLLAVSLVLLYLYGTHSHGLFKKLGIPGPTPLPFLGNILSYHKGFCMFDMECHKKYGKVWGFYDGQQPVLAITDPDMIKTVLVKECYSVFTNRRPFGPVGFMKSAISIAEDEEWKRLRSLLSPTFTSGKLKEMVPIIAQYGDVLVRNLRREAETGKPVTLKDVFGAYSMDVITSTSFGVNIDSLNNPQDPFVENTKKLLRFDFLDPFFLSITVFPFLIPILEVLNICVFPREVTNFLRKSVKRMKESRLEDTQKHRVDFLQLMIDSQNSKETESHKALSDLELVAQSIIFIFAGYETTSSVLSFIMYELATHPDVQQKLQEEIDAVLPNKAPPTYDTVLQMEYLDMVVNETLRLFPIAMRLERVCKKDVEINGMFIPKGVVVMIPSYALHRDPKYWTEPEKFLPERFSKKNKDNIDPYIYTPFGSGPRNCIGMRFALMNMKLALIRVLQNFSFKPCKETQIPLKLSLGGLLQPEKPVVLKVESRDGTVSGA
Chain of CYP2C9 (P11712 whole entry, canonical isoform): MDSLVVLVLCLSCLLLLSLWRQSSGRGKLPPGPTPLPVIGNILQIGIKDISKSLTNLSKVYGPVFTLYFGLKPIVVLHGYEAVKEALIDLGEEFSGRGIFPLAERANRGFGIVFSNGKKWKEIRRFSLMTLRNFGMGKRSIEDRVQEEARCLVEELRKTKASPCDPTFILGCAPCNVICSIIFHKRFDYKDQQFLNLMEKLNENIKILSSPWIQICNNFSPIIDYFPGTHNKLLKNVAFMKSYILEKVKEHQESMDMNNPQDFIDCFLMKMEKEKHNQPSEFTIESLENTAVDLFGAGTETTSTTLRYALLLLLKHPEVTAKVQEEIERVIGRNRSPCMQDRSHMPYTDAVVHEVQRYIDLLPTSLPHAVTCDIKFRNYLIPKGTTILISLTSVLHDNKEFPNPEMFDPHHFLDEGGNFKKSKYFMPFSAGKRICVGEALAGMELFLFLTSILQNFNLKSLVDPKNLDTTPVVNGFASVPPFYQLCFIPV
T1 sequence (Q9H244 whole entry): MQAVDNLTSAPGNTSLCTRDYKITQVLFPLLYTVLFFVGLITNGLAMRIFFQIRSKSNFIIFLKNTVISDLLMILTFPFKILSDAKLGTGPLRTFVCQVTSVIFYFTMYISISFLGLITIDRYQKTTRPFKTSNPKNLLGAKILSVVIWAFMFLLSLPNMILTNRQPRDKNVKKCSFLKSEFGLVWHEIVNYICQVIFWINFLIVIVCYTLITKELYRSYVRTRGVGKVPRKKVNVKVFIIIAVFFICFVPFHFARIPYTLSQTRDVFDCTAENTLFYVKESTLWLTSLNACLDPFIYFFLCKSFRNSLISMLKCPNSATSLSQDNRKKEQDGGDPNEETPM
Chain of CYP2D6 (P10635 whole entry): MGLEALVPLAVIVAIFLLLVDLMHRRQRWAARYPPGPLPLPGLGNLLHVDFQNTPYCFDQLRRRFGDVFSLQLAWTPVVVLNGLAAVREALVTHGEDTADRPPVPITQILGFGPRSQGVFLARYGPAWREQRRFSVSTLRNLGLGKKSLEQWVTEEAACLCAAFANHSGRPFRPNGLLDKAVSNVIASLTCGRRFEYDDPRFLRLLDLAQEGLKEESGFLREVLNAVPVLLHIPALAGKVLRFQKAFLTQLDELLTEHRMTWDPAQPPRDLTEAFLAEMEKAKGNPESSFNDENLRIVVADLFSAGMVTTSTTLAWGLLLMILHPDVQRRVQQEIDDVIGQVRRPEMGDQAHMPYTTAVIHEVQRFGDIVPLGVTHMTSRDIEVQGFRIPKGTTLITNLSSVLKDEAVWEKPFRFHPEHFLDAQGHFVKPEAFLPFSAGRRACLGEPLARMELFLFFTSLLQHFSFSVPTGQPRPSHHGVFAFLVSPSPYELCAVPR
Chain of hERG (KCNH2) (Q12809 whole entry): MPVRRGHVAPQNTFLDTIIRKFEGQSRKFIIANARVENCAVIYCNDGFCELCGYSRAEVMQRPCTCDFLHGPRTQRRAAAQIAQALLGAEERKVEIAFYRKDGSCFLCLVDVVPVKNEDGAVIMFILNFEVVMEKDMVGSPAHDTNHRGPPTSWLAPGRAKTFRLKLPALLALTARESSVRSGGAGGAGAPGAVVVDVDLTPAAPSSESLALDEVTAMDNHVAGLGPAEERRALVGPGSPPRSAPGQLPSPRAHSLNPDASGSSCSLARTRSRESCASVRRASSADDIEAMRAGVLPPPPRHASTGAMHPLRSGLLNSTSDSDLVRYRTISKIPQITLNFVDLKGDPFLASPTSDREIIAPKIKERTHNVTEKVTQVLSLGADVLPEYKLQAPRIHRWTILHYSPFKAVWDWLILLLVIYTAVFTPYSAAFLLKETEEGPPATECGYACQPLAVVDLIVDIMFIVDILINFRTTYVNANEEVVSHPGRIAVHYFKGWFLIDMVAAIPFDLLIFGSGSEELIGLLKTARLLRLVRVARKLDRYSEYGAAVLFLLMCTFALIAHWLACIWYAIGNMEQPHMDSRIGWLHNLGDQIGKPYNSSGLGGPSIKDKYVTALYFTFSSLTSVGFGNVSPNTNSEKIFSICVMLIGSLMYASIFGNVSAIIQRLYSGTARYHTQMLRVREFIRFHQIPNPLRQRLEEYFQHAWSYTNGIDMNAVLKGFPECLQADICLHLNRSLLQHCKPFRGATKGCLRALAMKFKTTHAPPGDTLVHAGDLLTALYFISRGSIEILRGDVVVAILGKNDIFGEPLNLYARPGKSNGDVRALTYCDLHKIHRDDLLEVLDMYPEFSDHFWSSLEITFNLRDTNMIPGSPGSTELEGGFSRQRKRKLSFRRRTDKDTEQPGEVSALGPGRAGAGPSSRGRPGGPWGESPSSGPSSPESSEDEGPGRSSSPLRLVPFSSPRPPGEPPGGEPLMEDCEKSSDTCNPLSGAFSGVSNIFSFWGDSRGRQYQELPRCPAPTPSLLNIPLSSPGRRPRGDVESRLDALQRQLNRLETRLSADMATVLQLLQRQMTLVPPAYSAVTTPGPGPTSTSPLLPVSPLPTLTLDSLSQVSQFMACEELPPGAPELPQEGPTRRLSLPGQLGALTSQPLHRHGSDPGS

| Compound | Ratio IC50 (P2Y purinoceptor 12 [1]) | Ki (P2Y purinoceptor 12 [2]) | Stability (Liver microsomes [3]) | half-life [4] | Ratio IC50 (P2Y purinoceptor 12 [5]) | inhibition at 0.5 h, 3 µM (CYP2C9) | fold change (FC) [6] | inhibition at 0.5 h, 3 µM (CYP3A4) | bioavailability [7] | inhibition at 0.5 h, 3 µM (CYP1A2) | inhibition at 0.5 h, 3 µM (CYP2D6) | clearance [8] | fold change (FC) [9] | Vd [10] | Stability (Liver microsomes [11]) | inhibition at 2 h, 10 µM (hERG (KCNH2)) |
| --- | --- | --- | --- | --- | --- | --- | --- | --- | --- | --- | --- | --- | --- | --- | --- | --- |
| CCCCOC(=O)N1CCN(C(=O)[C@H](CCC(=O)O)NC(=O)c2cc(N3CCC(C(=O)NCC)CC3)nc(-c3ccccc3)n2)CC1 | 0.1 | 0.38 nM | > 80% | 6 min | 0.6 | < 25% | > 340 | < 25% | 7% | < 25% | < 25% | 16 mL/min/kg | > 340 | 0.3 L/kg | > 80% | < 25% |
| CCCCCOC(=O)N1CCN(C(=O)[C@H](CCC(=O)O)NC(=O)c2cc(N3CCC(C(N)=O)CC3)nc(-c3ccccc3)n2)CC1 | 0.1 | 2 nM | > 80% | 24 min | 0.7 | < 25% | > 340 | < 25% |  | < 25% | < 25% | 68 mL/min/kg | > 340 | 2.4 L/kg | > 80% | < 25% |
| CCCCCOC(=O)N1CCN(C(=O)[C@H](CCC(=O)O)NC(=O)c2cc(N3CCC(N4CCCC4)CC3)nc(-c3ccccc3)n2)CC1 | 0.1 | 1.5 nM | > 80% |  | 0.4 | < 25% | > 340 | < 25% |  | < 25% | < 25% |  | > 340 |  | > 80% | < 25% |
| CCCCCOC(=O)N1CCN(C(=O)[C@H](CCC(=O)O)NC(=O)c2cc(N3CCC(C(=O)N(CC)CC)CC3)nc(-c3ccccc3)n2)CC1 | 0.1 | 1.5 nM | > 80% | 24 min | 0.6 | < 25% | > 340 | < 25% | 38% | < 25% | < 25% | 6 mL/min/kg | > 340 | 0.21 L/kg | > 80% | < 25% |
| CCCCCOC(=O)N1CCN(C(=O)[C@H](CCC(=O)O)NC(=O)c2cc(N3CCC(CN4CCCC4)CC3)nc(-c3ccccc3)n2)CC1 | 0.1 | 0.4 nM | > 80% | 18 min | 0.7 | < 25% | > 340 | < 25% | 1% | < 25% | < 25% | 98 mL/min/kg | > 340 | 7.7 L/kg | > 80% | < 25% |
| CCCCCOC(=O)N1CCN(C(=O)[C@H](CCC(=O)O)NC(=O)c2cc(N3CCC(C(=O)N4CCCC4)CC3)nc(-c3ccccc3)n2)CC1 | 0.06 | 0.46 nM | > 80% | 48 min | 0.4 | < 25% | > 340 | < 25% | 13% | < 25% | < 25% | 2 mL/min/kg | > 340 | 0.2 L/kg | > 80% | < 25% |
| CCCCCOC(=O)N1CCN(C(=O)[C@H](CCC(=O)O)NC(=O)c2cc(N3CCC(C(=O)NCC)CC3)nc(-c3ccccc3)n2)CC1 | 0.2 | 0.6 nM | > 80% | 18 min | 1.5 | < 25% | > 340 | < 25% | 8% | < 25% | < 25% | 8 mL/min/kg | > 340 | 0.2 L/kg | > 80% | < 25% |

Second part, led by results:

| Ratio IC50 (P2Y purinoceptor 12 [1]) | Ki (P2Y purinoceptor 12 [2]) | Stability (Liver microsomes [3]) | half-life [4] | Ratio IC50 (P2Y purinoceptor 12 [5]) | inhibition at 0.5 h, 3 µM (CYP2C9) | fold change (FC) [6] | inhibition at 0.5 h, 3 µM (CYP3A4) | bioavailability [7] | inhibition at 0.5 h, 3 µM (CYP1A2) | inhibition at 0.5 h, 3 µM (CYP2D6) | clearance [8] | fold change (FC) [9] | Vd [10] | Stability (Liver microsomes [11]) | Compound | inhibition at 2 h, 10 µM (hERG (KCNH2)) |
| --- | --- | --- | --- | --- | --- | --- | --- | --- | --- | --- | --- | --- | --- | --- | --- | --- |
| 0.2 | 9.4 nM | > 80% | 12 min | 1.2 | < 25% | > 340 | < 25% | 1% | < 25% | < 25% | 16 mL/min/kg | > 340 | 0.28 L/kg | > 80% | CCCCCOC(=O)N1CCN(C(=O)[C@H](CCC(=O)O)NC(=O)c2nc(-c3ccccc3)cc(N3CCC(CN)CC3)n2)CC1 | < 25% |
| 0.1 | 1.2 nM | > 80% | 42 min | 0.7 | < 25% | > 340 | < 25% | 2% | < 25% | < 25% | 31 mL/min/kg | > 340 | 2 L/kg | > 80% | CCCCCOC(=O)N1CCN(C(=O)[C@H](CCC(=O)O)NC(=O)c2cc(N3CCC(CNC)CC3)nc(-c3ccccc3)n2)CC1 | < 25% |
| 0.4 | 8.4 nM | > 80% | 54 min | 2.8 | < 25% | > 340 | < 25% | 61% | < 25% | < 25% | 14 mL/min/kg | > 340 | 1.1 L/kg | > 80% | CCCCCOC(=O)N1CCN(C(=O)[C@H](CCC(=O)O)NC(=O)c2cc(N3CCC(COC)CC3)nc(-c3ccccc3)n2)CC1 | < 25% |
| 0.4 | 0.71 nM | > 80% | 30 min | 0.9 | < 25% | > 340 | < 25% |  | < 25% | < 25% | 18 mL/min/kg | > 340 | 0.8 L/kg | > 80% | CCCCCOC(=O)N1CCN(C(=O)[C@H](CCC(=O)O)NC(=O)c2cc(N3CCC(OCCO)CC3)nc(-c3ccccc3)n2)CC1 | < 25% |
| 1.4 | 12 nM | > 80% | 18 min | 9.5 | < 25% | > 340 | < 25% | 6% | < 25% | < 25% | 6 mL/min/kg | > 340 | 0.15 L/kg | > 80% | CCCCCOC(=O)N1CCN(C(=O)[C@H](CCC(=O)O)NC(=O)c2nc(-c3ccccc3)cc(N3CCC(COC)CC3)n2)CC1 | < 25% |

From ChEMBL document CHEMBL1156077, “Piperazinyl-glutamate-pyrimidines as potent P2Y12 antagonists for inhibition of platelet aggregation” (Bioorg Med Chem Lett, 2009)
